# Compound activity as filed in PubChem.
# INS promoter act – activators of insulin promoter-driven GFP, primary screen, imaging, TRM-6 cells (human fetal islet line), eGFP reporter, cell count; plate-scaled: unstimulated 0, stimulated control 100; activation, % at 2 µM; actives 0.81% (n = 130,000);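 active means activation at 2 µM above a set limit, confirmed on inspection of the cell images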;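 further: share of cells whose green reporter signal exceeds an intensity cutoff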
#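 Test system: TRM-6 insulin promoter–eGFP reporter cells / Quantity: 1,000 cells per well / Reagent: tamoxifen inducer, 0.75 µM, in seeding medium / Compound dosing: 2 µM final, single concentration / Schedule: overnight tamoxifen, then two-day compound incubation at 37 °C / Measured by: automated fluorescence imaging of paraformaldehyde-fixed, Hoechst-counterstained cells, green channel / Read-out: percent activation from GFP-positive cell fraction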
# Numbers without * were called inactive. This is one part of a sample in which hits are shown more often than they occur.
SMILES,INS promoter act
O=C(c1cnn2c(C(F)F)cc(-c3ccccc3)nc12)N1CCN2CCCC2C1 (centres undefined),104.5
CC1(C)CC(=O)C2=C(C1)c1c(ccc3ccccc13)NC2c1ccc(Br)o1 (centres undefined),9.7
COc1ccccc1NC(=S)N1CCn2cccc2C1c1cccnc1 (centres undefined),0.0
CS(=O)(=O)N(CC(=O)N1CCCCCC1)Cc1ccc(Cl)cc1,-7.1
O=C(CN1CCCC1)N1c2ccccc2Sc2ccccc21,110.0
CN(C)c1ccc(NC(=O)CC2NCCNC2=O)cc1 (centres undefined),487.5*
N#CC1=C(N)SC(N)=C(C#N)C1c1ccoc1,31.8
COc1cc2c(cc1NC(=O)CCCN1C(=O)CCC1=O)oc1ccccc12,506.3*
CCNC(=S)N(CCc1c(C)[nH]c2ccccc12)Cc1cc(OC)c(OC)c(OC)c1,-9.5
CC(=O)Nc1nc(C)nc(C)c1C(C)=O,128.6*
Cc1noc(C)c1S(=O)(=O)N1CCCC(C(=O)NC2CCCCC2)C1 (centres undefined),-7.7
COC(=O)c1cn(C(=O)OC)c2ccccc12,225.9
CCOC(=O)N1CCC(NC(=O)c2cc(C(=O)Nc3ccc(S(=O)(=O)N4CCOCC4)cc3)ccc2CO)CC1,5.9
COc1ccc(-n2c(C)cc(/C=C3\SC(=S)N(Cc4ccco4)C3=O)c2C)cc1,244.8*
CCN1CCN(CCCNC(=O)c2ccc(/C=C3/Sc4ccccc4N(Cc4ccccc4F)C3=O)cc2)CC1,-5.9
CC(=O)c1ccc(OC(=O)c2cc3ccccc3oc2=O)cc1,5.3
O=C(CCCN1C(=O)c2ccccc2C1=O)NCc1cccnc1,473.3*
CN(C)c1ccc(/C=C/C(O)=C2/C(=O)N(C)C3(C)CC2c2ccccc2O3)cc1 (centres undefined),64.0
CCOc1ccccc1C(=O)Nc1ccccc1-c1ccccc1,-3.4
CC(=O)Nc1sc(C)c(C)c1C(=O)OCC(=O)Nc1cc(S(=O)(=O)N2CCCCC2)ccc1Cl,0.0
O=C1NC(=S)S/C1=C/c1ccc(N2CCOCC2)o1,140.6
Cc1cc(=O)oc(C)c1C(=O)NCc1ccco1,-9.3
CCCCN(C(=O)NC(=O)Nc1c(C)cc(C)cc1C)S(C)(=O)=O,163.6*
O=C(CSc1nc2ccccc2s1)N/N=C/c1ccc(C(=O)O)cc1,161.1*
Cc1ccccc1OCCCC(=O)Nc1ccc2c(c1)OCO2,-7.4
SMILES,INS promoter act
CC(C)CNC(=O)CC(c1ccccc1)c1ccccc1,0.0
O=C(Nc1cc(C(F)(F)F)ccc1N1CCOCC1)c1c(F)c(F)c(F)c(F)c1F,333.3
O=C(NCCN1CCOCC1)c1cc2cc(Cl)cc(Cl)c2oc1=O,-14.3
O=C1NC(=O)/C(=C\c2cn(Cc3ccccc3F)c3ccccc23)N1,0.0
Cc1cccc2nc(-c3ccccc3)nc(N3CCC(O)(c4ccc(Cl)cc4)CC3)c12,454.5*
Cc1ccc(S(=O)(=O)N2CCC(C(=O)NCc3ccccc3Cl)CC2)cc1,91.4*
Cc1nn(-c2ccccc2)c(Cl)c1/C=C1\N=C(c2ccccc2)OC1=O,357.1
Cc1nn(C)c(C)c1CNC(=O)c1cc2n(n1)C(C(F)(F)F)CC(c1cccs1)N2 (centres undefined),278.9
NC(=O)c1nn(CC(=O)Nc2ccc3c(c2)OCO3)cc1[N+](=O)[O-],136.4
CCOC(=O)NC(c1ccccc1)C1CCCCC1=O (centres undefined),-8.3
c1ccc(-c2csc3ncnc(N4CCc5ccccc5C4)c23)cc1,0.0
COc1ccc(N(CC(=O)Nc2nccs2)S(=O)(=O)c2c(C)[nH]c(=O)[nH]c2=O)cc1,-78.6
CCCN1C(=O)c2ccc(C(=O)NCc3ccco3)cc2C1=O,-42.9
O=C(NCCCCNC(=O)c1ccc(Br)s1)c1ccc(Br)s1,5.4
O=c1cc(/N=C/c2coc3c(ccc4ccccc43)c2=O)[nH]c(=S)[nH]1,7.4
O=C(CNc1ccccc1)NN=C1CCCC1,5.6
O=C(CSc1nnc2ccccn12)Nc1ccccc1C(=O)O,-2.7
CCOc1ccc(-c2nnn(CC(=O)N3CCCC3)n2)cc1OCC,-82.9
O=C(O)c1sc2cccc(Cl)c2c1Cl,-3.7
COc1nc(N)c(S(=O)(=O)c2ccc(C)cc2)cc1C#N,196.9*
CCOC(=O)N1CCN(C(=O)c2ccccc2NC(C)=O)CC1,3.7
CN(C)S(=O)(=O)c1cc(NC(=O)COC(=O)CCSc2ccc(Cl)cc2)ccc1Cl,-7.7
CCNC(=S)Nc1cc(Cl)ccc1Oc1ccccc1,0.0
CCn1c(SCC(=O)NC(=O)NC(C)(C)C)nc2ccccc21,129.4*
COC(=O)c1cc(COc2ccc3c(c2)oc(=O)c2ccccc23)c(C)o1,5.7
C/C(=N\OCC(=O)N/N=C/c1ccccc1)c1cccs1,-8.6
CCC(NC(=O)COc1ccc([N+](=O)[O-])cc1)c1ccccc1 (centres undefined),-66.7
COc1ccccc1NC(=O)C1=C(C)NC(=O)NC1c1cc(C)cs1 (centres undefined),111.1
CCC(CC)NC(=O)Cc1ccccc1[N+](=O)[O-],-7.4
CCC(NC(=O)c1ccc([N+](=O)[O-])cc1[N+](=O)[O-])c1ccccc1 (centres undefined),80.0*
